Experimental data collected from several papers.
Compare with care: the assays were run in different laboratories.
Effect on: metabolic stability
Matrix: liver microsomes

With CC(C)NCC(O)COc1cccc2ccccc12 (stereo not shown) the compound remaining was under 7% (male rat; 1 µM; 30 min).
Cc1ccc2c(c1)nc(CCc1cccc3cccnc13)n2-c1ccccc1 has a compound remaining of 0.05% (rat; 1.5 µM; 45 min).
For CC[C@H](C)C(=O)O[C@H]1C[C@@H](C)C=C2C=C[C@H](C)[C@H](CC[C@@H]3C[C@@H](O)CC(=O)O3)[C@H]21, the compound remaining was 0.85% (mouse; 1 µM; 5 min; pH 7.4).
With N#Cc1ccc(C[C@@H](NC(=O)Nc2ccc(F)cc2)C(=O)NCC2(c3ccc(OC(F)(F)F)cc3)CC2)cc1 the compound remaining was over 80% (rat; 10 µM; 30 min; pH 7.4).
For CCCn1nc(C(=O)N2CCCCC2)c2c1CCC(NCCN1CCCCC1)C2 (stereo not shown), the compound remaining was 54% (mouse; 10 µM; 1 h).
With Cc1ncsc1-c1ccc(CNC(=O)[C@@H]2C[C@@H](O)CN2C(=O)[C@@H](NC(=O)CCCCCCCCCCNC(=O)O[C@H]2C[C@@H](C)C=C3C=C[C@H](C)[C@H](CC[C@@H]4C[C@@H](O)CC(=O)O4)[C@H]32)C(C)(C)C)cc1 the compound remaining was 8.23% (mouse; 1 µM; 15 min; pH 7.4).
CCCn1nc(C(=O)N2CCCCC2)c2c1CCC(NCc1ccc(N3CCCCC3)cc1)C2 (stereo not shown) gave a compound remaining of 47% (mouse; 10 µM; 1 h).
With O=S(=O)(c1cccc2cccnc12)N1CC(c2nc(-c3ccc(F)cc3)no2)C1 the compound remaining was 74% (mouse; 10 min).
With Cc1ccc2c(c1)nc(/C=C/c1cccc3cccnc13)n2-c1ccccc1 the compound remaining was 75.4% (rat; 1.5 µM; 5 min).
The compound remaining of CS(=O)(=O)c1ccc(-c2cnc(N)c(-c3ccc(C(F)(F)F)nc3)c2)cc1 is reported as 97% (male rat; 1 µM; 30 min).
